For series [1], the system named is MDA-MB-435. As to the kind of experiment: Toxicity in human MDA-MB-435 cells assessed as mortality at 3 uM measured after 24 hrs by MTT assay relative to control. It is filed as cell-based. The following applies: mda-mb-435, 24 h. The procedure, abridged: (§1)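 MTT viability assay: about 4 × 10⁴ MDA-MB-435s cells seeded in triplicate with the molecules (tested series 100 nM, 300 nM, 1 µM, 3 µM, 10 µM) and kept 24 h at 37 °C. Medium was then removed and cells incubated 45 min at 37 °C with tetrazolium salt, which viable cells reduce to formazan. Results given as % mortality.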

The subject of series [2] is MDA-MB-435. As to the kind of experiment: Toxicity in human MDA-MB-435 cells assessed as mortality at 1 uM measured after 24 hrs by MTT assay relative to control. Format: cell-based. The following applies: mda-mb-435, 24 h. In a few lines: as §1
Series [3] deals with MDA-MB-435. As to the kind of experiment: Toxicity in human MDA-MB-435 cells assessed as mortality at 10 uM measured after 24 hrs by MTT assay relative to control. It is filed as cell-based. The following applies: mda-mb-435, 24 h. The procedure, abridged: as §1
Series [4] can be described thus: Toxicity in human MCF7 cells assessed as reduction in cell number after 48 hrs by Hoechst 33342 staining based assay. In a few lines: (§2)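 4000 cells per well. Cells exposed 24 h after seeding to 6 concentrations ([…]) for 48 h. They were then fixed in cold 90% ethanol/5% acetic acid for 20 min and nuclei stained with Hoechst 33342. Plates imaged on a high-content reader. IC₅₀ calculated; normal diploid skin fibroblasts served as control cells.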

The nature of series [5]: Toxicity in human HCT-116 cells assessed as reduction in cell number after 48 hrs by Hoechst 33342 staining based assay. In a few lines: as §2
Series [6] is described as follows: Toxicity in human NCI-H727 cells assessed as reduction in cell number after 48 hrs by Hoechst 33342 staining based assay. In a few lines: as §2
Series [7] in a line: Toxicity in human skin fibroblasts assessed as reduction in cell number after 48 hrs by Hoechst 33342 staining based assay. It is filed as tissue-based, Fibroblast. The procedure, abridged: as §2
The nature of series [8]: Toxicity in human MDA-MB-231 cells assessed as reduction in cell number after 48 hrs by Hoechst 33342 staining based assay. In a few lines: as §2
Series [9] in a line: Toxicity in human Huh-7 cells assessed as reduction in cell number after 48 hrs by Hoechst 33342 staining based assay. In a few lines: as §2
Series [10] is described as follows: Toxicity in human Caco-2 cells assessed as reduction in cell number after 48 hrs by Hoechst 33342 staining based assay. In a few lines:
as §2

The nature of series [11]: Toxicity in human PC-3 cells assessed as reduction in cell number after 48 hrs by Hoechst 33342 staining based assay. The procedure, abridged:
as §2

For series [12], the target named is Small conductance calcium-activated potassium channel protein 3 (Homo sapiens) (UniProt Q9UGI6). As to the kind of experiment: Inhibition of SK3 (unknown origin) expressed in HEK293 cells assessed as reduction in channel current at 2 uM with 0 mV holding potential in presence of -apamin by patch clamp electrophysiological method. Format: cell-based. The procedure, abridged:
(§3)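 Patch clamp on HEK-293 cells stably expressing SK3 (lentiviral). Compound added acutely; DMSO/methanol was the vehicle, and runs with or without apamin. Ramp from −80 to +80 mV, holding at 0 mV, 500 ms ramps at 4 s intervals. Current analyzed at 0 mV to minimize chloride currents, followed as a time course. Pipette solution adjusted to pH 7.2 with KOH.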
(In general: Patch clamp records ionic current or voltage across a cell membrane.)

Series [13] deals with ORAI1/STIM1 (Homo sapiens) (UniProt Q96D31+Q13586). Put plainly: Inhibition of STIM1/Orai1 (unknown origin) expressed in HEK293 cells assessed as reduction in Ca2+-release activated Ca2+ entry current at 2 uM by whole cell patch clamp electrophysiological method. It is filed as cell-based.
Series [14] has as its target Small conductance calcium-activated potassium channel protein 3 (Homo sapiens) (UniProt Q9UGI6). Put plainly: Inhibition of SK3 (unknown origin) expressed in HEK293 cells assessed as reduction in channel current at 2 uM with 0 mV holding potential measured within 10 secs by patch clamp electrophysiological method relative to control. Format: cell-based. The following applies: time 10.0 sec. The procedure, abridged:
as §3

Series [15] has the same target. Put plainly: Inhibition of SK3 in human MDA-MB-435 cells harboring SK3 shRNA assessed as reduction in Ca2+ influx at 300 nM measured after 1 hr by Fura2-AM dye based fluorescence assay. Format: cell-based. In a few lines:
(§4)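 Constitutive Ca²⁺ entry in MDA-MB-435s shRD or shSK3 cells, measured 48 h after transfection with 30 nM siOrai1 or siCTL. Cells were treated 1 h with compound and loaded with Fura2-AM for 45 min at 37 °C. They were then resuspended in Ca²⁺-free solution for 20 s before 2 mM CaCl₂ was added. Emission read at 510 nm with 340/380 nm excitation. Steady-state signal normalized to control. Three experiments in triplicate.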

The target is the same in series [16]. Put plainly: Inhibition of SK3 (unknown origin) expressed in HEK293 cells assessed as reduction in channel current at 2 uM with 0 mV holding potential by patch clamp electrophysiological method. It is filed as cell-based. The procedure, abridged:
as §3

Series [17] deals with MDA-MB-435. Put plainly: Antimetastatic activity against human MDA-MB-435 cells harboring shRNA assessed as reduction in cell migration at 100 to 300 nM after 24 hrs […]. Format: functional, cell-based. The following applies: dose 100-300 nM.
The test system of series [18] is MDA-MB-435. As to the kind of experiment: Effect on calcium influx in human MDA-MB-435 cells harboring siRNA and siOrai1 at 300 nM measured after 1 hr by Fura2-AM dye based fluorescence assay. Format: functional, cell-based. The procedure, abridged: as §4
Series [19] relates to MDA-MB-435. As to the kind of experiment: Inhibition of SK3/Orai1 in human MDA-MB-435 cells harboring SK3 shRNA assessed as reduction in Ca2+ influx at 300 nM measured after 1 hr by Fura2-AM dye based fluorescence assay relative to control. Format: cell-based. The procedure, abridged: as §4
Series [20] relates to MDA-MB-435. As to the kind of experiment: Antimetastatic activity against human MDA-MB-435 cells assessed as reduction in cell migration at 100 to 300 nM after 24 hrs by crystal violet staining based assay relative to control. Set-up: scale not given: the % may be the effect or the level left. The following applies: dose 100-300 nM.
Series [21] deals with MDA-MB-435. As to the kind of experiment: Effect on calcium influx in human MDA-MB-435 cells harboring siRNA and siCTL at 300 nM measured after 1 hr by Fura2-AM dye based fluorescence assay. It is filed as functional, cell-based. In a few lines: as §4
The subject of series [22] is MDA-MB-435. As to the kind of experiment: Antimetastatic activity against human MDA-MB-435 cells assessed as reduction in cell migration at 1 uM after 24 hrs by […] relative to control. It is filed as functional. Further details: scale not given: the % may be the effect or the level left.

Activity calls are given as the source filed them. No cut-off for these calls is given here. Some results are limits rather than exact numbers.

Experimental findings from ChEMBL document CHEMBL4715835, “Lipidic synthetic alkaloids as SK3 channel modulators. Synthesis and biological evaluation of 2-substituted tetrahydropyridine derivatives with potential anti-metastatic activity” (Eur J Med Chem, 2020) are described below.

Sequence of Small conductance calcium-activated potassium channel protein 3 (Homo sapiens) (Q9UGI6 whole entry): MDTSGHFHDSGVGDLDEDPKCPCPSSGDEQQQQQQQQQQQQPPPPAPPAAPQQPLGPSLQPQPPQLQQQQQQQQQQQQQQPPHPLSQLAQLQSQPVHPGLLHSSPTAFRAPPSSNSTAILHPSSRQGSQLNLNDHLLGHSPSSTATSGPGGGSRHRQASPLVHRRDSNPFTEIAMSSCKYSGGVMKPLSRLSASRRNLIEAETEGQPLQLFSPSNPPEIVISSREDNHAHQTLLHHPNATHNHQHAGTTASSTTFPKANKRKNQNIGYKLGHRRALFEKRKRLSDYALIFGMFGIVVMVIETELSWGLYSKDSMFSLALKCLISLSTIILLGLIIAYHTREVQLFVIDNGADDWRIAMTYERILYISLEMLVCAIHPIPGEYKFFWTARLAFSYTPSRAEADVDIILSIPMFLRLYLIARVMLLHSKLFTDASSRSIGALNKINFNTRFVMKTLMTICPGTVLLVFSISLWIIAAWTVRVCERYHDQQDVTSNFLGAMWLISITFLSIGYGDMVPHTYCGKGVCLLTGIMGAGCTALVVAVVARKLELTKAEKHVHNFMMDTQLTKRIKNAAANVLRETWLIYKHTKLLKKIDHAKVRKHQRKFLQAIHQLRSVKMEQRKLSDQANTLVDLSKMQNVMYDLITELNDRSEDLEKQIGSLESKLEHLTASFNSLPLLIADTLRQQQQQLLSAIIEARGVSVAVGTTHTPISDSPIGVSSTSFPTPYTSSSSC
Sequence of ORAI1/STIM1 (Homo sapiens) (Q13586 23-685 partner limits assumed): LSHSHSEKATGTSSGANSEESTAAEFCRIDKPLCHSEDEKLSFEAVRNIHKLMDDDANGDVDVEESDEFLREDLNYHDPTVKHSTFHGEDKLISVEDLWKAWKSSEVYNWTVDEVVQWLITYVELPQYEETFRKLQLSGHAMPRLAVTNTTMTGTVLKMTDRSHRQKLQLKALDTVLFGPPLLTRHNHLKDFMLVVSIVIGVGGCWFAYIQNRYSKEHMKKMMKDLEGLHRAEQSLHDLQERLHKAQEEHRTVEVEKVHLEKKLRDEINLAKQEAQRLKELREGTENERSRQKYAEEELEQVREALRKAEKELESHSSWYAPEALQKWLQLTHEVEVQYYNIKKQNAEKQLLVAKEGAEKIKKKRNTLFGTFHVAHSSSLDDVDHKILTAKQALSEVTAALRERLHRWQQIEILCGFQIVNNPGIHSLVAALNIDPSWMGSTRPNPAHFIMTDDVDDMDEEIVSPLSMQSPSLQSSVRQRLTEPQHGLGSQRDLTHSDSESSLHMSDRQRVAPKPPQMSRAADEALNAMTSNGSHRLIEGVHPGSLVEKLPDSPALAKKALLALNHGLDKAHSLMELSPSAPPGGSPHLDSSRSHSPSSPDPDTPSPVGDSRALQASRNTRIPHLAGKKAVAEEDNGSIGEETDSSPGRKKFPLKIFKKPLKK
Sequence of ORAI1/STIM1 (Homo sapiens) (Q96D31 whole entry): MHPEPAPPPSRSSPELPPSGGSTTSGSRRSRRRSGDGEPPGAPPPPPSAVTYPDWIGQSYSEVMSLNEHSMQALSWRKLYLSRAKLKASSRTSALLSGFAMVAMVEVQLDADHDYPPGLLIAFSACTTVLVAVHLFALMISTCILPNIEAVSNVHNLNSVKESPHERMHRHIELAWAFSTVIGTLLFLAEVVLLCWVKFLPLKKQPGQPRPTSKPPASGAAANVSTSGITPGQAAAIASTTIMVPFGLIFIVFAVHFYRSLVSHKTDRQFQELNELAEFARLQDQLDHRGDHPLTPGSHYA

For `CCCCCCCCCCCCCCCCCCCC(O)Cc1ccccn1` (configuration not stated), the mortality in [1] and in series [2] was 20% each time.
For `CCCCCCCCCCCCCCCCC[C@@H](O)C[C@@H]1CCCCN1C`, the mortality – broadly, the share of the test organisms that died – in [3] came out at 35%; in series [2], 0%.
Regarding `CCCCCCCC/C=C\CCCCCCC[C@H](O)C[C@@H]1C=CCCN1C`, the IC50 – broadly, the concentration that gives 50% inhibition – at 48 h in [4] is 18 µM; in [5], 15 µM; in [6], > 25 µM; in [7], 25 µM; in series [8], 14 µM; in [9], 24 µM. For the same compound, the IC50 at 48 h came to 6 µM in series [10] and 19 µM in series [11]. For the same compound, the mortality in series [1] is 40%; in [2] it was 30%.
Take `CCCCCCCCCCCCCCCCCC(Cc1cccc[n+]1C)OC.Cc1ccc(S(=O)(=O)[O-])cc1` (configuration not stated): the values for the mortality in [3] and in [2] were 80% and 30%, respectively.
`CCCCCCCCCCCCCCCCC[C@@H](O)C[C@@H]1C=CCCN1C`: the concentration for half-maximal inhibition (IC50) at 48 h in [4], in series [5], in series [6], in series [7], in series [8] and in series [9] was > 25 µM in each case. The IC50 at 48 h is 21 µM in series [10] and > 25 µM in series [11]. Moreover, the mortality in series [3] stood at 80%; in [2] it was 0%.
On to `COc1cccc2c1C(=O)c1c(O)c3c(c(O)c1C2=O)C[C@@](O)(C(=O)CO)C[C@@H]3O[C@H]1C[C@H](N)[C@H](O)[C@H](C)O1` [DOXORUBICIN], for which the IC50 at 48 h in series [5] is 0.12 µM; in [6], 0.66 µM; in series [7] it was 0.03 µM; in series [10], 0.17 µM; in [11] it was 0.12 µM.
Regarding `CCCCCCCCCCCCCCCCC[C@H](O)C[C@@H]1C=CCCN1C`, the concentration for half-maximal inhibition (IC50) at 48 h in series [4], in series [5], in [6], in series [7], in [8] and in series [9] was > 25 µM each time. The figures for the 50% inhibitory concentration (IC50) at 48 h in [10] and in series [11] were 16 µM and > 25 µM, respectively. Further, in [12], the inhibition (commonly the change of the read-out against control, counted positive when it falls) is “Active”. Further, the inhibition entry in [13] and in series [15] was “inactive” in each case. In addition, the inhibition was 50% in series [14], 90% in series [16] and < 40% in series [19]. For the same compound, the result in series [17], in series [18] and in series [21] was inactive. Besides, the mortality in [3] and in series [2] was 0% throughout. In addition, the Activity entry in series [20] and in series [22] was “<=60%” in each case.
For the compound `CCCCCCCCCCCCCCCCCCC[C@H](C[C@@H]1C=CCCN1C)OC(C)=O`, the IC50 at 48 h in series [4], in series [5], in [6], in [7], in [8] and in series [9] was > 25 µM in each case. In addition, the IC50 at 48 h is 17 µM in series [10] and > 25 µM in [11]. Also, the mortality in series [3] is listed as 20%; in series [2] it was 0%.
`CCCCCCCCCCCCCCCCCCC[C@@H](O)C[C@@H]1C=CCCN1C`: the IC50 at 48 h in series [4], in series [5], in series [6], in series [7], in series [8] and in series [9] was > 25 µM each time. Also, the half-maximal inhibitory concentration (IC50) at 48 h in series [10] and in series [11] was > 25 µM throughout. Besides, the mortality in series [1] came out at 30%; in series [2], 20%.
In the case of `CCCCCCCC/C=C\CCCCCCCC(Cc1ccccn1)OC` (configuration not stated), the figures for the mortality in series [1] and in series [2] were 25% and 20%, respectively.
Regarding `CCCCCCCCCCCCCCCCCC(Cc1ccccn1)OC` (configuration not stated), the mortality in series [3] and in series [2] was 0% in each case.
In the case of `CCCCCCCC/C=C\CCCCCCC[C@@H](O)C[C@@H]1C=CCCN1C`, the half-inhibitory concentration (IC50) at 48 h in [4] was found to be 10 µM; in series [5], 10 µM; in [6], 9 µM; in [7], 9 µM; in series [8], 8 µM; in [9], 10 µM. For the same compound, the IC50 at 48 h in series [10] amounted to 8 µM; in [11], 7 µM. The mortality in series [1] was 80%; in series [2], 30%.
With `CCCCCCCC/C=C\CCCCCCCC(O)Cc1ccccn1` (configuration not stated), the mortality in series [1] is reported as 25%; in series [2], 20%.
Turning to `CCCCCCCCCCCCCCCCC[C@H](C[C@@H]1C=CCCN1C)OC(C)=O`, the IC50 at 48 h is 19 µM in [4]; 16 µM in series [5]; > 25 µM in series [6]; 18 µM in series [7]; 21 µM in series [8]; 22 µM in [9]. The half-maximal inhibitory concentration (IC50) at 48 h in series [10] came out at 9 µM; in series [11], 15 µM. For the same compound, the mortality is on record as 70% in series [3] and 5% in [2].
In the case of `CCCCCCCCCCCCCCCCCCC[C@H](O)C[C@@H]1C=CCCN1C`, the IC50 at 48 h in series [4], in series [5], in [6], in series [7], in series [8] and in [9] was > 25 µM each time. For the same compound, the IC50 at 48 h in [10] is 14 µM; in [11], > 25 µM. The mortality in series [1] and in series [2] was 30% each time.
For the compound `CCCCCCCCCCCCCCCCC[C@@H](C[C@@H]1C=CCCN1C)OC(C)=O`, the IC50 at 48 h was > 25 µM in series [4]; 24 µM in series [5]; > 25 µM in series [6]; 24 µM in series [7]; 22 µM in series [8]; > 25 µM in series [9]. For the same compound, the concentration for half-maximal inhibition (IC50) at 48 h in series [10] was 9 µM; in series [11], 26 µM. The mortality is on record as 20% in [3] and 0% in series [2].
Consider `CCCCCCCCCCCCCCCCCCCC(Cc1ccccn1)OC` (configuration not stated), for which the mortality in [1] and in [2] was 20% each time.
On to `CCCCCCCCCCCCCCCCCC(O)Cc1ccccn1` (configuration not stated), for which the mortality in series [3] and in [2] was 0% each time.
